ChEMBL document CHEMBL5038600, “Discovery of M-1121 as an Orally Active Covalent Inhibitor of Menin-MLL Interaction Capable of Achieving Complete and Long-Lasting Tumor Regression” (J Med Chem, 2021)
The source made the active and inactive calls. The calls are words filed in the database; no cut-off is given here.

Columns and labels:
MV4-11 [1] = experiment: Suppression of MEIS1 gene expression in human MV4-11 cells at 30 nM measured after 24 hrs by qRT-PCR analysis; type: functional, cell-based
Menin (Homo sapiens) [2] = biological target: T1, Menin (Homo sapiens) (UniProt O00255); experiment: Binding affinity to recombinant human menin protein assessed as covalent complex formation incubated for 1 hrs by LC/MS analysis; design: concentration or dose not given beside the values
T1 sequence (whole entry): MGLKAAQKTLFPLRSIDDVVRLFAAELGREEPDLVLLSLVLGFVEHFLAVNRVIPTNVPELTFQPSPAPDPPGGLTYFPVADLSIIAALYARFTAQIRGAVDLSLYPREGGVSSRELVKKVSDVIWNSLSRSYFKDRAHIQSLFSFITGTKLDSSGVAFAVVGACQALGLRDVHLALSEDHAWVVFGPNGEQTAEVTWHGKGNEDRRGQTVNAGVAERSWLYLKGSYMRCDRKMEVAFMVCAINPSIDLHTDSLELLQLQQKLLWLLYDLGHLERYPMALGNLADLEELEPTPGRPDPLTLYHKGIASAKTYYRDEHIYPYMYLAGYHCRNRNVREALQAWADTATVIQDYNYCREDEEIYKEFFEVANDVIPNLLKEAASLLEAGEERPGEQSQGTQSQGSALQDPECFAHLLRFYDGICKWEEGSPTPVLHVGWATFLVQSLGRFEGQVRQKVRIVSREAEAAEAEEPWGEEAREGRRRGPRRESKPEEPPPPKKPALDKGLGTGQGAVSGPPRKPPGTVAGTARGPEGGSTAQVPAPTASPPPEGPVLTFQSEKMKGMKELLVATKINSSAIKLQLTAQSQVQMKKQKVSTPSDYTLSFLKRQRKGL
Summary of the method: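 Menin (25 mg/mL in 25 mM Tris pH 8.0, 150 mM NaCl, 5 mM DTT) incubated with compound at a 1:1.2 protein:compound molar ratio for 1 h or overnight at 4 °C. Diluted to 1 mg/mL, then reverse-phase C4 LC with a 5–100% MeCN/0.2% formic acid gradient and Q-TOF mass spectrometry to detect the covalent adduct.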

Menin (Homo sapiens) [3] = biological target: T1, Menin (Homo sapiens); experiment: Binding affinity to recombinant human menin protein assessed as covalent complex formation measured after overnight incubation by LC/MS analysis; design: concentration or dose not given beside the values
[4] = Volume of distribution at steady state in C57BL/6 mouse at 1 mg/kg, iv; type: ADME, organism-based; conditions: in vivo, read-out: Vdss
Summary of the method: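 Female C57BL/6 mice, single IV dose of 1 mg/kg given as a solution in 10% NMP, 10% Solutol HS15 and 80% saline. Parameters come from the plasma concentration–time profile.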

[5] = AUC (0 to infinity) in C57BL/6 mouse at 5 mg/kg, po; type: ADME, organism-based; design: route oral, time infinity, dose 5 mg/kg; conditions: in vivo
Summary of the method: (§1)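 Female C57BL/6 mice, single oral dose of 5 mg/kg in 0.5% methyl cellulose + 0.2% Tween 80 (w/w). Bioavailability is calculated against the 1 mg/kg IV arm.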

[6] = Oral bioavailability in C57BL/6 mouse at 5 mg/kg; type: ADME, organism-based; conditions: in vivo; summary of the method: as §1
KOPN-8 = experiment: Anti-proliferative activity against human KOPN-8 cells harboring MLL/ENL fusion protein assessed as cell growth inhibition measured after 4 days by Cell Titre Glo Luminescent Cell viability assay; type: functional, cell-based; conditions: KOPN-8, 96 h
Summary of the method: (§2)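 Leukemia lines plated in triplicate in RPMI 1640 at 37 °C, 5% CO2. 9-point dose response from 10 μM top concentration with 1:3 serial dilutions, 0.1% DMSO final; DMSO vehicle control column. Cellular ATP read by CellTiter-Glo at day 0 and after 4 days. Averages from three independent experiments.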

RS4-11 = experiment: Anti-proliferative activity against human RS4-11 cells harboring MLL/AF4 fusion protein assessed as cell growth inhibition measured after 4 days by Cell Titre Glo Luminescent Cell viability assay; type: functional, cell-based; conditions: RS4-11, 96 h; summary of the method: as §2
HL-60 = experiment: Anti-proliferative activity against human HL-60 cells harboring MLL wild-type protein assessed as cell growth inhibition measured after 4 days by Cell Titre Glo Luminescent Cell viability assay; type: functional, cell-based; conditions: HL-60, 96 h; summary of the method: as §2
K562 = experiment: Anti-proliferative activity against human K562 cells harboring MLL wild-type protein assessed as cell growth inhibition measured after 4 days by Cell Titre Glo Luminescent Cell viability assay; type: functional, cell-based; conditions: K562, 96 h; summary of the method: as §2
MEG-01 = experiment: Anti-proliferative activity against human MEG-01 cells harboring MLL wild-type protein assessed as cell growth inhibition measured after 4 days by Cell Titre Glo Luminescent Cell viability assay; type: functional, cell-based; conditions: MEG-01, 96 h; summary of the method: as §2
[7] = Protein binding in rat plasma at 1 uM incubated for 5 hrs by liquid chromatography-tandem mass spectrometry; type: ADME, cell-free
Summary of the method: (§3)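 Equilibrium dialysis: plasma spiked at 1 μM against dialysis buffer, shaken 5 h at 37 °C, with warfarin and quinidine (1 μM) as controls. Samples matrix-matched, quenched with acetonitrile containing imipramine internal standard, and analysed by LC-MS/MS. Percent bound computed from peak area ratios.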

[8] = Protein binding in mouse plasma at 1 uM incubated for 5 hrs by liquid chromatography-tandem mass spectrometry; type: ADME, cell-free; summary of the method: as §3
[9] = Toxicity in SCID mouse xenografted with human MV4-11 cells assessed as change weight loss at 100 mg/kg, po administered daily for 26 days; type: organism-based; conditions: in vivo, 624 h, time 26 day
Summary of the method: (§4)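 Female C.B-17 SCID mice bearing subcutaneous MV4;11 flank tumors (5×10^6 cells with Matrigel 1:1), treated once tumors averaged about 100 mm3. Dosed 100 mg/kg daily by oral gavage for 26 days in 0.5% MC + 0.2% Tween 80 vehicle. Body weight measured daily.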

[10] = Toxicity in SCID mouse xenografted with human MV4-11 cells assessed as signs of toxicity at 100 mg/kg, po administered daily for 26 days; type: organism-based; conditions: in vivo, 624 h, time 26 day; summary of the method: as §4
MV4-11 [11] = experiment: Anti-tumor activity against human MV4-11 cells xenografted in SCID mouse assessed as tumor regrowth at 300 mg/kg, po qd administered daily for 15 days; type: functional, organism-based; conditions: time 15.0 day
Summary of the method: (§5)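 Female C.B-17 SCID mice, 5–6 weeks old, implanted subcutaneously in the right flank with 5×10^6 MV4;11 cells in 1:1 Matrigel. Randomized at about 200 mm3. Dosed 300 mg/kg by oral gavage once daily for 15 days in 0.5% MC (400 cP) + 0.2% Tween 80 at 10 mL/kg. Body weight measured daily; caliper volume (0.5×W×W×L) three times weekly.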

[12] = Toxicity in SCID mouse xenografted with human MV4-11 cells assessed as signs of toxicity at 300 mg/kg, po qd administered daily for 15 days; type: organism-based; conditions: in vivo, 360 h, time 15 day; summary of the method: as §5
MV4-11 [13] = experiment: Anti-tumor activity against luciferase-tagged human MV4-11 cells xenografted in NCG mouse assessed as induction of CD11b protein in human CD45+ cells at 150 mg/kg, po administered daily for 4 days measured after 48 hrs by qRT-PCR analysis; type: functional, organism-based; conditions: time 4.0 day, in the assay text read “flow cytometry analysis” for “qRT-PCR analysis”
Summary of the method: (§6)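 Female NCG mice, 5–6 weeks old, given 5×10^6 luciferase-tagged MV4;11 cells IV via tail vein. Randomized at log-phase disease (day 27). Dosed 150 mg/kg oral gavage daily for 4 days in MC/Tween 80 vehicle. Read-outs 48 h after the last dose, five mice per group, mean ± SEM: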

MV4-11 [14] = experiment: Anti-tumor activity against luciferase-tagged human MV4-11 cells xenografted in NCG mouse assessed as reduction in number of CD45+/CD33+ cells at 150 mg/kg, po administered daily for 4 days measured after 48 hrs by flow cytometry; type: functional, organism-based; conditions: time 4.0 day; summary of the method: as §6

Structure (SMILES): C=CC(=O)N1C[C@@H]2C[C@H]1CN2S(=O)(=O)c1ccc(N2CC(CN3CCC([C@@](CN4CCC4)(c4cccc(F)c4)[C@H]4CCC[C@@H]4NC(=O)OC)CC3)(OC)C2)cc1
- inhibition (MV4-11 [1]): Active
- Activity (Menin (Homo sapiens) [2]): 66%
- Activity (Menin (Homo sapiens) [3]): 100%
- Vd [4]: 0.33 L/kg
- AUC(0-inf) [5]: 43600 ng·h/mL
- F [6]: 49.4%
- IC50 (KOPN-8): 0.11 µM
- IC50 (RS4-11): 1 µM
- IC50 (HL-60): > 10 µM
- IC50 (K562): > 10 µM
- IC50 (MEG-01): > 10 µM
- PPB [7]: 87.5%
- PPB [8]: 99.3%
- Activity [9]: Non-Toxic
- Activity [10]: Non-Toxic
- Activity (MV4-11 [11]): Active
- Activity [12]: Non-Toxic
- Activity (MV4-11 [13]): Active
- Activity (MV4-11 [14]): Active
